Results: ChEMBL document CHEMBL4840305, “Structure-guided design and development of novel N-phenylpyrimidin-2-amine derivatives as potential c-Met inhibitors” (Eur J Med Chem, 2021)

Assays:
[1] = tested on: PANC-1; experiment: cells; details: Homo sapiens
[2] = tested on: PC-3; experiment: cells; details: Homo sapiens
[3] = tested on: HCT-116; experiment: cells; details: Homo sapiens
[4] = tested on: CAKI-1; experiment: cells; details: Homo sapiens
[5] = tested on: HepG2; experiment: cells; details: Homo sapiens
[6] = target: Hepatocyte growth factor receptor (Homo sapiens, UniProt P08581); experiment: Inhibition of c-MET kinase (unknown origin) using poly(Glu:Tyr)(4:1) as substrate by ELISA
[7] = target: Voltage-gated inwardly rectifying potassium channel KCNH2 (Homo sapiens, UniProt Q12809); experiment: Inhibition of human ERG
[8] = Acute toxicity in ICR mouse assessed as animal survival at 800 mg/kg, po measured on day 14 (reference value: 100%); format: organism-based; details: in vivo, time 14 day
[9] = Acute toxicity in ICR mouse assessed as abnormalities in liver at 600 to 1200 mg/kg, po administered as single dose and measured on day 14; format: organism-based; details: in vivo, 336 h, dose 600-1200 mg/kg, time 14 day
[10] = Cmax in Sprague-Dawley rat at 4 mg/kg, iv by LC-MS/MS analysis; format: ADME, organism-based; design: route intravenous, dose 4 mg/kg; details: in vivo
Summary of the method: (§1)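 Male SD rats were used. Compound concentrations in plasma were measured by LC/MS/MS. The oral arm was dosed at 20 mg/kg.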

[11] = Cmax in Sprague-Dawley rat at 20 mg/kg, po by LC-MS/MS analysis; format: ADME, organism-based; design: route oral, dose 20 mg/kg; details: in vivo
Summary of the method: as §1

[12] = Acute toxicity in ICR mouse assessed as animal survival at 600 mg/kg, po measured on day 14 (reference value: 100%); format: organism-based; details: in vivo, time 14 day
[13] = Half life in Sprague-Dawley rat at 20 mg/kg, po by LC-MS/MS analysis; format: ADME, organism-based; details: in vivo
Summary of the method: as §1

[14] = AUC(0 to t) in Sprague-Dawley rat at 20 mg/kg, po by LC-MS/MS analysis; format: ADME, organism-based; design: dose 20 mg/kg; details: in vivo
[15] = Acute toxicity in ICR mouse assessed as animal survival at 2000 mg/kg, po measured on day 14 (reference value: 100%); format: organism-based; details: in vivo, time 14 day
[16] = Acute toxicity in ICR mouse assessed as animal survival at 1000 mg/kg, po measured on day 14 (reference value: 100%); format: organism-based; details: in vivo, time 14 day
[17] = Oral bioavailability in Sprague-Dawley rat at 20 mg/kg by LC-MS/MS analysis; format: ADME, organism-based; details: in vivo
Summary of the method: as §1

[18] = Apparent clearance during terminal phase in Sprague-Dawley rat at 4 mg/kg, iv by LC-MS/MS analysis; format: ADME, organism-based; details: in vivo
Summary of the method: as §1

[19] = Tmax in Sprague-Dawley rat at 20 mg/kg, po by LC-MS/MS analysis; format: ADME, organism-based; details: in vivo
Summary of the method: as §1

[20] = Acute toxicity in ICR mouse assessed as abnormalities in heart at 600 to 1200 mg/kg, po administered as single dose and measured on day 14; format: organism-based; details: in vivo, 336 h, dose 600-1200 mg/kg, time 14 day
[21] = Acute toxicity in ICR mouse assessed as abnormalities in kidneys at 600 to 1200 mg/kg, po administered as single dose and measured on day 14; format: organism-based; details: in vivo, 336 h, dose 600-1200 mg/kg, time 14 day
[22] = Acute toxicity in ICR mouse assessed as animal survival at 1500 mg/kg, po measured on day 14 (reference value: 100%); format: organism-based; details: in vivo, time 14 day
[23] = AUC(0 to t) in Sprague-Dawley rat at 4 mg/kg, iv by LC-MS/MS analysis; format: ADME, organism-based; design: dose 4 mg/kg; details: in vivo
Summary of the method: as §1

[24] = Half life in Sprague-Dawley rat at 4 mg/kg, iv by LC-MS/MS analysis; format: ADME, organism-based; details: in vivo
Summary of the method: as §1

[25] = Acute toxicity in ICR mouse assessed as animal survival at 1200 mg/kg, po measured on day 14 (reference value: 100%); format: organism-based; details: in vivo, time 14 day
[26] = Apparent clearance during terminal phase in Sprague-Dawley rat at 20 mg/kg, po by LC-MS/MS analysis; format: ADME, organism-based; details: in vivo, read-out: CLz/F (converted)
Summary of the method: as §1

Chain of Hepatocyte growth factor receptor (P08581 whole entry): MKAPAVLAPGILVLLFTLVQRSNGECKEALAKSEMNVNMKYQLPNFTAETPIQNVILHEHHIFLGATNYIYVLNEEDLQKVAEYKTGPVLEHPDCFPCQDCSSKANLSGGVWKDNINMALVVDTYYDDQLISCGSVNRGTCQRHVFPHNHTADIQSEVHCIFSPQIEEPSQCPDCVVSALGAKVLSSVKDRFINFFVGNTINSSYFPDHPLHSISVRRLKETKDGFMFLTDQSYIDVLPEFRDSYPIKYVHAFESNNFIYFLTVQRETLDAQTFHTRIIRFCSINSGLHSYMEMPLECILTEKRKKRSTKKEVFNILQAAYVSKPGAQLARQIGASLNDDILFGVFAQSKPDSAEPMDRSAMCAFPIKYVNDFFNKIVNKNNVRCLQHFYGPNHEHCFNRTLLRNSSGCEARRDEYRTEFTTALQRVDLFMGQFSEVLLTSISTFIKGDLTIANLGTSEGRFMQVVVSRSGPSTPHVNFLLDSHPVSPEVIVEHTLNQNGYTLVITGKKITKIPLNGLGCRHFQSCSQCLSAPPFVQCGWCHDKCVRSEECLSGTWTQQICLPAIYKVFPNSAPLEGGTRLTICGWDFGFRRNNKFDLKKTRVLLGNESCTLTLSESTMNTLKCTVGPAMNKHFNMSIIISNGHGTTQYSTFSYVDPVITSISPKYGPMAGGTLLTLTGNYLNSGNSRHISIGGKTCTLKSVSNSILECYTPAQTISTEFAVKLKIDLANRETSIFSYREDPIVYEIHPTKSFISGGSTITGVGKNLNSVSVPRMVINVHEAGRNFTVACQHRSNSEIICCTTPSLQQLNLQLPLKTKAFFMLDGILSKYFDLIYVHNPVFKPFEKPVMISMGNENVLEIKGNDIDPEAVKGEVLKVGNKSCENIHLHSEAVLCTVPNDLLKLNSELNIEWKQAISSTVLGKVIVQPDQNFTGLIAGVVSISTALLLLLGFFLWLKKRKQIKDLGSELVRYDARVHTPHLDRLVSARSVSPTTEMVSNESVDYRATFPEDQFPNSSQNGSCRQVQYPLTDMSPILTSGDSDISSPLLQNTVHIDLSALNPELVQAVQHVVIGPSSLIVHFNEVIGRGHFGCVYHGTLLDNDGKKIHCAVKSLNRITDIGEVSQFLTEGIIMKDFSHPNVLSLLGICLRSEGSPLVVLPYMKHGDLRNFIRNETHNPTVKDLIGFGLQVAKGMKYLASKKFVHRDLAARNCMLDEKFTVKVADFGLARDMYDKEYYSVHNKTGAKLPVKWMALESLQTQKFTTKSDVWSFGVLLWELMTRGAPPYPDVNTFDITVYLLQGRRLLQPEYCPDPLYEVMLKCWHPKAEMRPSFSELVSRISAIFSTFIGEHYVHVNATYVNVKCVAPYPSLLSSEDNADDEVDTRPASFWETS
Chain of Voltage-gated inwardly rectifying potassium channel KCNH2 (Q12809 whole entry): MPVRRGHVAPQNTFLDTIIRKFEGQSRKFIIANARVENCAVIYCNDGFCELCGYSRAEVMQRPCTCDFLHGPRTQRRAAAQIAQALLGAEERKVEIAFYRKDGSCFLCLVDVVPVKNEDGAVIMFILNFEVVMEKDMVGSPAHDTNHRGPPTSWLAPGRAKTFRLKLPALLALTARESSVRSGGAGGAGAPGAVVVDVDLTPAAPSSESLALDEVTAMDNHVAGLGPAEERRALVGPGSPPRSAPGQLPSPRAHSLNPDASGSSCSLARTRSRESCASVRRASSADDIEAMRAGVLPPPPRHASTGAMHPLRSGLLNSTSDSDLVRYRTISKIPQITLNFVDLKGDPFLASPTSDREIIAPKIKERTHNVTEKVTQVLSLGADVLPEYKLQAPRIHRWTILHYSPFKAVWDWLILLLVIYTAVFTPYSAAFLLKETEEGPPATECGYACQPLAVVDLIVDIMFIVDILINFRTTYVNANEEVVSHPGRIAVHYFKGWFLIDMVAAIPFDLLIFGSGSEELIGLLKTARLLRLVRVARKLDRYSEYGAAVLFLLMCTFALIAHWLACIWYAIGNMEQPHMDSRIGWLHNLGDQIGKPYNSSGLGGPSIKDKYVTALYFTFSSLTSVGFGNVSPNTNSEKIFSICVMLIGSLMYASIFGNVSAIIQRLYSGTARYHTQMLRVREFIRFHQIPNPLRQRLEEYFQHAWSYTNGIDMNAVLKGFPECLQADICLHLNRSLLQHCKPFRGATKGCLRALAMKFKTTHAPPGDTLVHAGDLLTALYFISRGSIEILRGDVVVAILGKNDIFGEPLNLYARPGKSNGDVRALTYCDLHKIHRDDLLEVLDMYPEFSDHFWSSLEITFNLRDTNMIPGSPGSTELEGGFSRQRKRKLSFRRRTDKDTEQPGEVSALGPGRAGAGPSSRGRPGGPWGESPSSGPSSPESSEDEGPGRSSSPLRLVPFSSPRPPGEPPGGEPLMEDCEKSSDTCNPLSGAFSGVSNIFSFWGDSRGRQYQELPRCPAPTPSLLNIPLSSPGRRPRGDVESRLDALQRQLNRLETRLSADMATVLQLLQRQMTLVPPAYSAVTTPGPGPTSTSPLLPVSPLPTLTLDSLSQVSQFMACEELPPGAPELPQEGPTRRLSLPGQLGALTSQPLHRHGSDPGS

Compound	IC50 [1]	IC50 [2]	IC50 [3]	IC50 [4]	IC50 [5]	IC50 [6]	also measured
O=C(Nc1ccc(F)cc1)C1(C(=O)Nc2ccc(Oc3ccnc(Nc4cccc(N5CCOCC5)c4)c3)cc2)CC1	4.01 µM	3.3 µM	4.79 µM	2.59 µM	4.86 µM	–	–
COC(=O)c1ccc(Nc2nccc(Oc3ccc(NC(=O)C4(C(=O)Nc5ccc(F)cc5)CC4)cc3)n2)c(OC)c1	–	–	–	–	–	> 2 µM	–
COc1cc2nccc(Oc3ccc(NC(=O)C4(C(=O)Nc5ccc(F)cc5)CC4)cc3)c2cc1OC [CABOZANTINIB]	–	–	–	–	–	–	IC50 [7]: > 30 µM
O=C(Nc1ccc(F)cc1)C1(C(=O)Nc2ccc(Oc3cc(Nc4cccc(N5CCOCC5)c4)ncn3)c(F)c2)CC1	5.53 µM	4.71 µM	7.99 µM	2.69 µM	5.97 µM	–	–
O=C(Nc1ccc(Oc2ccnc(Nc3cccc(CN4CCOCC4)c3)n2)cc1)c1ccccc1Nc1ccc(F)cc1	–	–	–	–	–	> 1 µM	–
O=C(Nc1ccc(F)cc1)c1ccccc1Nc1ccc(Oc2ccnc(Nc3cccc(CN4CCOCC4)c3)n2)cc1	–	–	–	–	–	> 1 µM	–
O=C(Nc1ccc(F)cc1)C1(C(=O)Nc2ccc(Oc3ccnc(Nc4cccc(N5CCOCC5)c4)n3)c(F)c2)CC1	3.4 µM	2.34 µM	3.15 µM	2.92 µM	2.21 µM	–	–
O=C1CCCc2cc(Nc3nccc(Oc4ccc(NC(=O)C5(C(=O)Nc6ccc(F)cc6)CC5)cc4)n3)ccc2N1	3.28 µM	2.6 µM	3.14 µM	1.47 µM	3.24 µM	–	–
O=C(Nc1ccc(Oc2ccnc(Nc3cccc(N4CCOCC4)c3)n2)cc1)c1ccccc1Nc1ccc(F)cc1	–	–	–	–	–	> 1 µM	–
COc1cc(C(=O)NCC2CC2)ccc1Nc1nccc(Oc2ccc(NC(=O)C3(C(=O)Nc4ccc(F)cc4)CC3)cc2)n1	–	–	–	–	–	> 2 µM	–
Cc1c(C(=O)Nc2ccc(Oc3ccnc(Nc4cccc(N5CCOCC5)c4)n3)c(F)c2)c(=O)n(-c2ccccc2)n1C	2 µM	1.8 µM	2.34 µM	1.88 µM	2.1 µM	–	–
CNC(=O)c1cccc(Nc2nccc(Oc3ccc(NC(=O)C4(C(=O)Nc5ccc(F)cc5)CC4)cc3)n2)c1	2.85 µM	1.93 µM	3.56 µM	3.31 µM	7.01 µM	–	–
CN1CCN(c2cccc(Nc3nccc(Oc4ccc(NC(=O)C5(C(=O)Nc6ccc(F)cc6)CC5)cc4)n3)c2)CC1	3.16 µM	2.25 µM	2.02 µM	1.63 µM	1.73 µM	–	–
O=C(Nc1ccc(F)cc1)C1(C(=O)Nc2ccc(Oc3ccnc(Nc4cccc(N5CCOCC5)c4)n3)cc2)CC1	6.67 µM	2.65 µM	4.2 µM	3.9 µM	3.57 µM	–	–
COC(=O)c1ccc(Nc2nccc(Oc3ccc(NC(=O)C4(C(=O)Nc5ccc(F)cc5)CC4)cc3)n2)nc1	–	–	–	–	–	> 2 µM	–
O=C(Nc1ccc(F)cc1)c1ccccc1Nc1ccc(Oc2ccnc(Nc3cccc(N4CCOCC4)c3)n2)cc1	–	–	–	–	–	> 1 µM	–
Cc1c(C(=O)Nc2ccc(Oc3ccnc(Nc4cccc(N5CCOCC5)c4)n3)cc2)c(=O)n(-c2ccccc2)n1C	1.01 µM	1.34 µM	1.37 µM	0.53 µM	1.34 µM	–	survival at 336 h [8]: 100%; Activity [9]: Non-Toxic; Cmax [10]: 2470 ng/mL; Cmax [11]: 3050 ng/mL; survival at 336 h [12]: 100%; IC50 [7]: > 40 µM; half-life [13]: 9.04 h; AUC(0-t) [14]: 19000 ng·h/mL; survival at 336 h [15]: 0%; survival at 336 h [16]: 100%; bioavailability [17]: 59.3%; CLz/F [18]: 6.83 mL/min/kg; Tmax [19]: 6 h; Activity [20]: Non-Toxic; Activity [21]: Non-Toxic; survival at 336 h [22]: 70%; AUC(0-t) [23]: 8220 ng·h/mL; half-life [24]: 8.9 h; survival at 336 h [25]: 100%; CL/F [26]: 11 mL/min/kg
